Assay outcomes from PubChem.
M1 agonist: M1 muscarinic receptor agonism. CHO-M1 cells, Fluo-4 calcium fluorescence, agonist mode; stronger effect = higher value. B-score at 10 µM. 3% of 64,000 active. AID 626;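 active = fluorescence rise, raw or as B-score row- and column-corrected plate score, outside the 99.7% band of its plate's samples, either direction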
S1P1 ag-PAM: S1P1 (human) agonism or agonism potentiation | activation, % at 9.5 µM | 0.57% of 56,000 active | S1P1 CRE-bla cells, forskolin, beta-lactamase FRET, potentiator mode; S1P1 agonist co-added at EC20, 2 nM; 100% = saturating reference agonist, 0% = basal | AID 449 | P21453;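 active = activation above a cutoff set at the mean activation of all tested compounds plus 3 SD, cut at about 54% in these data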;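 also: forskolin at 4 µM as EC80 and the EC20 agonist is SEW2871; 100% = SEW2871 at its EC100 plus forskolin at EC80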
M1 antagonist: M1 muscarinic receptor (rat) antagonism. P08482. CHO-M1 cells, Fluo-4 calcium, ACh EC80 antagonist mode; stronger effect = lower value. B-score at 10 µM. 3.4% of 64,000 active;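 active = calcium fluorescence response, raw or row-and-column corrected B-score, differing from the plate sample mean either way at a set confidence level, mostly lower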
RORA act: activators of human nuclear receptor RORA; activation, % at 10 µM; P35398; 1.5% of 65,000 active; AID 560; CHO-K1 Gal4-RORA LBD luciferase reporter, luminescence; percent increase over mock-subtracted basal signal;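 active = activation above the mean of all tested compounds plus 3 SD, cut at about 49% in these data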;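 also: 0% = DMSO-treated RORA cells and 100% = added signal equal to DMSO minus mock-transfected cells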
Target sequence (P35398 whole entry, looked up, the tested form may be a part): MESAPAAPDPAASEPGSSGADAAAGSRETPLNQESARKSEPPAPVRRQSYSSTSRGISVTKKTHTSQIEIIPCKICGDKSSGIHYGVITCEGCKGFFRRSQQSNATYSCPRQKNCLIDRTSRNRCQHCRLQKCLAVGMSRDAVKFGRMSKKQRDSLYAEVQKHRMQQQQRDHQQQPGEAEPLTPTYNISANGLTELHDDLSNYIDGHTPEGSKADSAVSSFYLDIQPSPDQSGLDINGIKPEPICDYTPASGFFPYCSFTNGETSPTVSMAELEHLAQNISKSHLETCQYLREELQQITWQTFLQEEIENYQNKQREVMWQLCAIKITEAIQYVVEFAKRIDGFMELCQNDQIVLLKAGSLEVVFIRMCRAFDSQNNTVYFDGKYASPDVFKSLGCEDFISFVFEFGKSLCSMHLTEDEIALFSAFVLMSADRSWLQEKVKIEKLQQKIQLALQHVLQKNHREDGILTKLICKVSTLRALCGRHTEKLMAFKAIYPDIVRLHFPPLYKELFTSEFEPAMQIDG
SF-1 act: activates the human nuclear receptor SF-1 | CHO-K1 Gal4-SF-1 LBD luciferase reporter; % increase over DMSO SF-1-specific signal | 1.9% of 65,000 active | Q13285 | activation, % at 10 µM;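 active = activation above the mean activation of all tested compounds plus 3 SD, cut at about 50% in these data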
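Test system: transient Gal4-SF-1 LBD reporter, CHO-K1; Amount: 4,000 CHO-K1 cells per well; Doses: 10 µM only; Timing: compound exposure 20 h at 37 °C; Signal: luciferase light emission; Read-out basis: percent activation relative to DMSO median and mock-transfected background; Control set: DMSO negative control and −SF1 background wells; Replicates: one test per compound.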
S1P3 ag: activates the human S1P3 receptor; activation, % at 4.5 µM; S1P3 NFAT-BLA reporter cells, agonism, FRET ratio; relative to 1 µM S1P, basal subtracted; 0.1% of 60,000 active; Q99500;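 active = activation above the screen-wide mean plus 3 SD, cut at about 4.5% in these data, passing the limit was not always enough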
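material = human S1P3 NFAT-BLA reporter CHO cells | schedule = 4 h compound at 37 °C, 2 h substrate at RT | measured by = fluorescent BLA substrate, ex 405 nm, em 460/535 nm ratio | controls = 1 µM S1P reference | replication = primary once, confirmation triplicate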
Numbers without * were called inactive; . = not tested or not shown. Most compounds without a hit are left out; they make up all but 8.8% or so of the library.

SMILES | M1 agonist | S1P1 ag-PAM | M1 antagonist | RORA act | SF-1 act | S1P3 ag
COc1ccc2nc(Nc3nc(C)c(C(C)=O)s3)sc2c1 | 0.26 | -61 | 0.11 | 15 | 80* | 0
O=C(NCCOc1ccccc1)c1cc2ccccc2o1 | -0.37 | . | -0.028 | 28 | 35 | -1
CC(C)c1cc(C(=O)N2CCN(C(c3ccccc3)c3ccccc3)CC2)no1 | -0.65 | 76* | -1.2 | 0 | -14 | 0
C=C(C)c1cccc(C(C)(C)NC(=O)N2CCN(CC(N)=O)CC2)c1 | -1.2 | -4 | 0.41 | -15 | -4 | 0
O=S(=O)(CCOc1ccccc1)c1nc2ccccc2[nH]1 | 0.17 | . | -0.067 | -17 | 2 | -1
CCN(CCNC(=O)Nc1ccc(Cl)cc1)c1ccccc1 | -0.7 | 21 | -0.91 | -9 | 6 | -1
O=C(c1ccc(Cl)s1)N1CCN(c2ccccc2)CC1 | 0.023 | 0 | -0.11 | -3 | -7 | 0
COC(=O)Cn1c(CN2CCN(c3ccc(F)cc3)CC2)nc2c1c(=O)n(C)c(=O)n2C | -0.98 | 13 | -0.39 | -13 | -11 | -1
COc1ccccc1N1CCN(CC(O)COc2cccc3ccccc23)CC1 (stereo not given) | 0.015 | 6 | -0.94 | -27 | -44 | -5
Clc1ccc(-n2ncc3c(NCc4cccs4)ncnc32)cc1 | -0.71 | -2 | -1.1 | 44 | 74* | -4
CC(C)CCn1nnnc1C(c1ccc(F)cc1)N1CCC(C(N)=O)CC1 (stereo not given) | -0.36 | -16 | -0.46 | -14 | 0 | 0
CC(=O)Nc1nc2cc3c(cc2s1)OCO3 | -0.11 | -11 | 0.28 | 72* | 39 | 1
CCOC(=O)c1cnc(SCc2ccccc2)nc1N | -0.17 | . | -0.43 | 51* | 67* | -1
COc1ccc(-c2ccc(-c3nnn(CC(C)=O)n3)cc2)cc1 | 0.26 | 13 | -0.38 | 38 | 90* | -1
OC(COc1c(Br)cc(Br)cc1Br)CN1CCOCC1 (stereo not given) | 0.014 | 16 | 0.44 | -1 | 0 | -1
Cc1ccc(/C=N/c2sc3c(c2C#N)CCCCC3)o1 | 0.14 | -14 | 0.45 | 12 | 54* | 0
CCOc1cc(-c2noc(-c3cccnc3)n2)ccc1OC | 0.27 | 94 | -0.082 | 23 | 20 | 1
CCCn1c(SCC(=O)N2CCN(c3ccc(OC)cc3)CC2)nc2c1c(=O)n(C)c(=O)n2C | 9.6* | 2 | -0.45 | -14 | -17 | 0
c1cncc(-c2nnc(C3CCCCC3)o2)c1 | -0.58 | -19 | 0.013 | 9 | -2 | 0
Cc1ccc(C)c(-c2nc3ccc(N)cc3[nH]2)c1 | -0.7 | -8 | 0.73 | 28 | 11 | 0
CCCCn1c(N)c(N(CCOC)C(=O)CSc2nc3ccc(C)cc3[nH]2)c(=O)[nH]c1=O | -0.12 | . | -0.28 | -1 | 4 | .
O=C(Nc1cnccn1)C1c2ccccc2Oc2ccccc21 | -0.41 | 0 | -0.48 | -10 | -2 | -1
CCCc1cc(=O)n2[nH]c(-c3ccccc3)cc2n1 | 0.048 | -4 | -0.57 | 52* | 68* | -1
C/C(NC(=O)c1ccccc1)=C1/C(=O)CC2C1C2(C)C (stereo not given) | -0.74 | -11 | -0.083 | 68* | 30 | -1
O=C(CN1C(=O)c2ccccc2C1=O)NCC1COc2ccccc2O1 (stereo not given) | 0.53 | -13 | 1.2* | 4 | 4 | -1
SMILES | M1 agonist | S1P1 ag-PAM | M1 antagonist | RORA act | SF-1 act | S1P3 ag
Nc1ccccc1-c1nnc(SCc2ccccc2F)[nH]c1=O | -0.23 | 11 | 1.5 | -3 | 0 | 0
O=C(NC1CCCCC1)c1nc2c(nnn2Cc2ccccc2Cl)c(=O)[nH]1 | 1.9 | 22 | 0.66 | 7 | -10 | 0
CCOc1ccc2[nH]c(=O)c(CN(Cc3cccnc3)C(=O)Nc3ccccc3OC)cc2c1 | -0.36 | -3 | 0.024 | -19 | -2 | 0
CCOC(=O)CNC(=O)c1ccc2c(c1)OCCO2 | 0.89 | 5 | 0.0088 | 33 | 53* | 0
Cc1csc2nc(CSc3nc4ccccc4o3)c(Br)n12 | -1.3 | -13 | -0.52 | 34 | 61* | 0
CC(=O)c1c(C)[nH]c(C(=O)NCCN2CCC(C)CC2)c1C | -0.55 | 4 | 0.098 | -4 | 9 | -1
Cc1cccc(-n2cnc3cc(C(=O)N4CCCCC4)ccc32)c1 | 0.89 | . | 0.12 | 16 | 55* | .
CC1=C(C(=O)OCc2ccc3c(c2)OCO3)C(c2ccc(Cl)cc2)NC(=O)N1 (stereo not given) | -0.25 | 113* | 0.58 | -27 | -5 | -2
O=c1cnn(-c2ccccc2)c(-c2ccccc2)c1 | 0.25 | . | -0.061 | 9 | 8 | .
COc1cc(C)nc(Nc2nc(C)c(C(C)=O)s2)n1 | 0.086 | -52 | 0.17 | -10 | -21 | -3
COc1ccc(N(CC(=O)O)S(=O)(=O)c2cccnc2)cc1 | -0.49 | -39 | 0.032 | -7 | 8 | 0
CCOc1ccccc1NC(=O)c1c(NC(=O)CNCc2ccco2)sc2c1CCC2 | -0.59 | -12 | -8.1* | -2 | -6 | 0
CCCCOC(=O)Nc1ccc(N2CCCCC2)cc1 | 0.79 | . | 0.29 | 95* | 64* | .
Cc1cccc(-n2ncc3c(N(CCO)CCO)ncnc32)c1 | -1.8 | -16 | -0.4 | 68* | 19 | -1
COc1ccccc1Nc1ncc(-c2cccs2)s1 | 1 | 8 | -0.49 | 34 | 95* | -1
CCCCC1CCC(c2nc(-c3ccccn3)no2)CC1 (stereo not given) | -1.3 | 20 | -0.024 | 5 | 52* | -1
CC#CCCCC(=O)Nc1cccc(C(=O)O)c1 | -0.23 | 20 | 0.68 | 56* | 9 | -1
CC(C)CCOCC(=O)Nc1cccc(C(=O)O)c1 | 1.9 | -3 | -1.1 | 31 | 35 | 0
COCc1cc(=O)n2[nH]c(-c3cccc(Br)c3)cc2n1 | -0.25 | -23 | 0.37 | 53* | 48 | 1
O=C(C1CC(c2ccc(F)cc2)=NO1)N1CCCCC1 (stereo not given) | 0.23 | 12 | 0.77 | 18 | 55* | 0
Cc1cccc(/N=C/c2c(O)[nH]c3ccccc23)n1 | -0.3 | 7 | -0.46 | 86* | 103* | -1
C(=C\c1ccccc1)/CN1CCN(Cc2ccc3c(c2)OCCO3)CC1 | 0.37 | -16 | -2.5 | -6 | -2 | -2
O=C(NCCCN1CCCC1=O)Nc1ccc(Cl)cc1 | 1.1 | -1 | -1.9 | 12 | 19 | -1
OCCN(CCO)c1ncnc2c1sc1nc(N3CCOCC3)c3c(c12)CCCC3 | 4.9 | -73 | -1.9 | 2 | 26 | 1
